Experimental data collected from several papers.
Values after ≈ are worked out from the molar mass of the structure shown.

COc1ccc(O)c(C(C)(C)C)c1 — IC50 (DPPH scavenging, absorbance): 10.1 µg/mL
O=C(Nc1ccc(O)cc1)c1ccccc1O — IC50 (Chikungunya virus; viral replication, luciferase; BHK-21; 16 h): > 100 µM
C[C@]12CCC(=O)C(O)=C1CC[C@@H]1[C@@H]2CC[C@]2(C)C(=O)CC[C@@H]12 — IC50 (FaDu; cell growth or viability; 72 h): > 20 µM
O=c1[nH]cnc2c1nnn2-c1cccc(Cl)c1 — IC50 (Chikungunya virus; viral replication, luciferase; BHK-21; 16 h): > 100 µM
CO/N=C1\CN(c2nc3c(cc2F)c(=O)c(C(=O)O)cn3C2CC2)CC1CN (stereo not drawn) — MIC (Haemophilus influenzae; microbial growth): 2 µg/mL (≈ 5.14 µM)
O=c1c(O[C@@H]2O[C@H](CO)[C@H](O)[C@H](O)[C@H]2O)c(-c2ccc(O)c(O)c2)oc2cc(O)cc(O)c12 — IC50 (DPPH scavenging, absorbance; 30 min): 142 µM
CC(Cc1ccc(O)cc1)NCC(O)c1cc(O)cc(O)c1 (stereo not drawn) — IC50 (THP-1; TNF-α release, inhibitor; 17 h, LPS-stimulated): 0.12 µM
O=C(Nc1ncc([N+](=O)[O-])s1)c1ccccc1O — IC50 (Chikungunya virus; viral replication, luciferase; BHK-21; 16 h): 13.1 µM
COc1c2c(cc3c1OCO3)[C@]13C=C[C@H](OC)C[C@@H]1[N@](C2)C[C@H]3OC(=O)c1ccc2ccccc2c1 — IC50 (SAOS-2; cell growth or viability, WST-1): > 10 µM
CC(C)=CCC/C(C)=C/COc1cc(O)cc(O)c1C(=O)c1ccccc1 — IC50 (DPPH scavenging, absorbance; 30 min): 2330 µM
COc1c(N2CCNC(C)C2)c(F)cc2c(=O)c(C(=O)O)cn(C3CC3)c12 (stereo not drawn) — MIC (Haemophilus influenzae; microbial growth): > 4 µg/mL
COc1c2ccoc2cc2oc(=O)ccc12 — IC50 (HEp-2; cell growth or viability, WST-1; 48 h): 23.4 µM
